# Laboratory results taken from paper PMC6075869 (Journal of medicinal chemistry, 2017).
# Key:
# muscarinic M3 receptor [1] = experiment: Radioligand binding assay
# muscarinic receptor M2 = experiment: Radioligand binding assay; details: no significant affinity up to 10 μM
# [2] = biological target: muscarinic acetylcholine receptor (mAchR) M5 (Homo sapiens, UniProt P08912); experiment: Radioligand binding assay
# M5 [3] = experiment: Tango assay, agonist activity on M5; format: cell-based
# muscarinic receptor M4 = experiment: Radioligand binding assay; details: no significant affinity up to 10 μM
# muscarinic M3 receptor [4] = experiment: Functional assay, agonist activity on M3; format: cell-based
# muscarinic receptor M1 = experiment: Radioligand binding assay; details: no significant affinity up to 10 μM
# M5 [5] = experiment: Functional assay, antagonist activity on M5; format: cell-based
# nAchR α3β4 = nAchR α3β4 (Rattus norvegicus, UniProt P04757+P12392); experiment: Radioligand binding assay; details: for ligand efficiency (LE): calculated from Ki
# 5-HT1B receptor = details: agonist; cited from earlier work
# 5-HT3 receptor = details: antagonist; cited from earlier work
# 5-HT1A receptor = details: agonist; cited from earlier work
# 5-HT2 receptor = details: agonist; cited from earlier work
# [6] = biological target: metabotropic glutamate receptor 2; details: cited from earlier work
# [7] = biological target: metabotropic glutamate receptor 3; details: cited from earlier work
# [8] = tested on: vesicular acetylcholine transporter; details: cited from earlier work
# HIV type 1 protease = details: cited from earlier work
# [9] = biological target: muscarinic acetylcholine receptor M1; details: cited from earlier work
# [10] = biological target: muscarinic acetylcholine receptor M2; details: cited from earlier work
# carbonic anhydrase II = details: cited from earlier work
# [11] = tested on: endothelial human nitric-oxide synthase; details: cited from earlier work
# [12] = tested on: inducible human nitric-oxide synthase; details: cited from earlier work
# [13] = tested on: brain human nitric-oxide synthase; details: cited from earlier work
# histamine H3 receptor = details: cited from earlier work
# σ opioid receptor = details: cited from earlier work
# [14] = tested on: human sodium/glucose cotransporter 1; details: cited from earlier work
# [15] = tested on: human sodium/glucose cotransporter 2; details: cited from earlier work
# nAchR α4β4 = nAchR α4β4 (Rattus norvegicus, UniProt P09483+P12392); experiment: Radioligand binding assay
# In short: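 Ki from radioligand binding run by the NIMH PDSP protocols. Ligand efficiency derived from Ki as LE = −RT(lnKi)/Nheavy ≈ −1.373 log10Ki/Nheavy. R is the gas constant, T is the experimental temperature in Kelvin, and Nheavy is the heavy-atom count. LE is expressed in kcal/mol/heavy atom.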
# [16] = biological target: human nicotinic acetylcholine receptor (nAchR) α2β4; experiment: Radioligand binding assay
# Sequence of nAchR α3β4 (P04757 26-499): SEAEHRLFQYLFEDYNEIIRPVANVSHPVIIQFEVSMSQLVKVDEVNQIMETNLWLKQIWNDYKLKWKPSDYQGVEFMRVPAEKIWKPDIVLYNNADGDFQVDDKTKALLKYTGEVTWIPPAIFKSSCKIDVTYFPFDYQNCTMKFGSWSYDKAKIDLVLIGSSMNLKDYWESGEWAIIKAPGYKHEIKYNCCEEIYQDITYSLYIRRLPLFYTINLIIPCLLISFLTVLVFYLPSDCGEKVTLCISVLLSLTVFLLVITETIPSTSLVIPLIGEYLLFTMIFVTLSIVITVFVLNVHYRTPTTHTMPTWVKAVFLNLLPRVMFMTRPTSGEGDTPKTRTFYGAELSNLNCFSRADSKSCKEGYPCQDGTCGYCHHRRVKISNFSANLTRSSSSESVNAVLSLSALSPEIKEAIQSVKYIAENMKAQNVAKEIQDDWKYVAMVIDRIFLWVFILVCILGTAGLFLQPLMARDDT
# Sequence of nAchR α3β4 (P12392 21-495): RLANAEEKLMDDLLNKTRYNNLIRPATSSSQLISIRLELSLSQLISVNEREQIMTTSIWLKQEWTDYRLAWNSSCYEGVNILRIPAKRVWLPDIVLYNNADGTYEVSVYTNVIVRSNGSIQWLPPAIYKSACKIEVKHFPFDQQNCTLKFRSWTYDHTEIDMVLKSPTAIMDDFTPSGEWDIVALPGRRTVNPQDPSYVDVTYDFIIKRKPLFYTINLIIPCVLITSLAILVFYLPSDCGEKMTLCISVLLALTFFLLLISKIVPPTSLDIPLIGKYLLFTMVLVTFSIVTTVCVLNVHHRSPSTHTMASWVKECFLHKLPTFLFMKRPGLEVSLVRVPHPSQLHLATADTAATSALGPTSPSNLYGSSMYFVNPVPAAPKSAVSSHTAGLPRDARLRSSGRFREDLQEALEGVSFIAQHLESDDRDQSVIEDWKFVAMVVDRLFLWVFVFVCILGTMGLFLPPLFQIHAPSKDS
# Sequence of nAchR α4β4 (P09483 31-630): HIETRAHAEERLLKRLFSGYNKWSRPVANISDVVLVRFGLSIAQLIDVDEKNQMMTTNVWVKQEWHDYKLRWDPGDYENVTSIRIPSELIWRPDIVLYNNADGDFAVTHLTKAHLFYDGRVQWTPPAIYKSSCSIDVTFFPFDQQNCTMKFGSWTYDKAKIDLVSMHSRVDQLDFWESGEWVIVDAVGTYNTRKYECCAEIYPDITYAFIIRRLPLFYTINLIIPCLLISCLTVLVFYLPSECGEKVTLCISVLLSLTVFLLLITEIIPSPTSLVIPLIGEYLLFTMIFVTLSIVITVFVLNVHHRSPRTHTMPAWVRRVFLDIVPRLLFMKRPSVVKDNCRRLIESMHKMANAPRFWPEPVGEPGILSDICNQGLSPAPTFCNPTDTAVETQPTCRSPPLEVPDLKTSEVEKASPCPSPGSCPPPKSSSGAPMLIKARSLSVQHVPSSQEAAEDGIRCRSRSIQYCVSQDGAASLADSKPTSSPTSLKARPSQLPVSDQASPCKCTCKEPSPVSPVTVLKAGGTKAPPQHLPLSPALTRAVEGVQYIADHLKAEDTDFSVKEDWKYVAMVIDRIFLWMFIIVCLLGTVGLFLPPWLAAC
# Sequence of nAchR α4β4 (P12392 21-495): as the sequence (P12392 21-495) above
# Sequence of muscarinic acetylcholine receptor (mAchR) M5 (P08912 whole entry): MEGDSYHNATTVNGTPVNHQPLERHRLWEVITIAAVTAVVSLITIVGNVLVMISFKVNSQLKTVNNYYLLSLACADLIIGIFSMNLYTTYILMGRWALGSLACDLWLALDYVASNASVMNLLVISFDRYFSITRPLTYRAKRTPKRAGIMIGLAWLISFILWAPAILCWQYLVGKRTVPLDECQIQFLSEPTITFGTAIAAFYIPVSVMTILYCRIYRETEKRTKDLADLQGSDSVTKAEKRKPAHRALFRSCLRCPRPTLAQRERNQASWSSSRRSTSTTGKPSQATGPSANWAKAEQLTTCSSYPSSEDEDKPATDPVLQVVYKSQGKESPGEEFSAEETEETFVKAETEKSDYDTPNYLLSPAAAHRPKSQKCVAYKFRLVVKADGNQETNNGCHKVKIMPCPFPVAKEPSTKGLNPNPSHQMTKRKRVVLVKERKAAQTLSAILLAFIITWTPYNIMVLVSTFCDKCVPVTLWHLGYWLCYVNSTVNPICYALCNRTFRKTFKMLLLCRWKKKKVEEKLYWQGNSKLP
compound,measurement,setting,value
CCC(=O)OC1(c2ccccc2)CCN(C)CC1C (stereo not shown) [Alphaprodine],binding to M3,muscarinic M3 receptor [1],did not bind
same,affinity,muscarinic M3 receptor [1]; no significant affinity up to 10 μM,> 10 µM
same,affinity,muscarinic receptor M2,> 10 µM
same,Ki,[2],771 nM
same,ligand efficiency (LE),[2]; calculated from Ki,0.442 kcal/mol/heavy atom
same,agonist activity on M5,M5 [3],no agonist activity
same,affinity,muscarinic receptor M4,> 10 µM
same,agonist activity on M3,muscarinic M3 receptor [4],no agonist activity
same,affinity,muscarinic receptor M1,> 10 µM
same,antagonist activity on M5,M5 [5],antagonist
Clc1cccc(SC2CCNCC2)n1 [Anpirtoline],Ki,nAchR α3β4,3410 nM
same,ligand efficiency (LE),nAchR α3β4,0.536 kcal/mol/heavy atom
same,Ki,5-HT1B receptor,28 nM
same,Ki,5-HT3 receptor,30 nM
same,Ki,5-HT1A receptor,150 nM
same,Ki,5-HT2 receptor,1490 nM
N[C@@]1(C(=O)O)CS[C@H]2[C@H](C(=O)O)[C@H]21 [CHEMBL8839],Ki,[6],40.6 nM
same,Ki,[7],4.7 nM
OC1CCCCC1N1CCC(C2CCN(C3CCCCC3O)CC2)CC1 (stereo not shown) [CHEMBL20429],affinity,[8],200 nM
OC1CCCCC1N1CCC(C2CCCCC2)CC1 (stereo not shown) [CHEMBL21309],affinity,[8],40 nM
O=C1N(Cc2ccc(O)cc2)[C@H](Cc2ccccc2)[C@H](O)[C@@H](O)[C@@H](Cc2ccccc2)N1Cc1ccc(O)cc1 [CHEMBL35860],Ki,HIV type 1 protease,0.12 nM
C[C@@H]1OC(=O)[C@H]2C[C@H]3CCCC[C@H]3[C@H](/C=C\[C@H]3CCC[C@H](C)N3C)[C@@H]12 [CHEMBL58824],IC50,[9],851 nM
same,IC50,[10],851 nM
O=C1N(Cc2ccccc2)[C@@H](Cc2ccccc2)[C@H](O)[C@@H](O)[C@H](Cc2ccccc2)N1Cc1ccccc1 [CHEMBL148543],Ki,HIV type 1 protease,560 nM
NS(=O)(=O)c1cc2c(s1)SCCC2=O [CHEMBL158261],affinity,carbonic anhydrase II,3.6 nM
NC1=NCCCSC1 [CHEMBL186856],IC50,[11],10500 nM
same,IC50,[12],1200 nM
same,IC50,[13],2800 nM
N[C@@]1(C(=O)O)C[S+]([O-])[C@H]2[C@H](C(=O)O)[C@H]21 (stereo partly shown) [CHEMBL218710],Ki,[6],508 nM
same,Ki,[7],447 nM
C[C@@H]1CCCN1CCc1ccns1 [CHEMBL255141],Ki,histamine H3 receptor,17 nM
C[C@@H]1CCCN1CCc1ccccn1 [CHEMBL270807],Ki,histamine H3 receptor,200 nM
C[C@@H]1OC(=O)[C@@H]2C[C@@H]3CCCC[C@@H]3[C@@H](/C=C/[C@H]3CCC[C@H](C)N3C)[C@H]12 [CHEMBL301670],IC50,[9],427 nM
same,IC50,[10],95.5 nM
NC1=NCCCS1 [CHEMBL306541],IC50,[11],7100 nM
same,IC50,[12],2900 nM
same,IC50,[13],3200 nM
NS(=O)(=O)c1cc2c(s1)S(=O)(=O)CCC2 [CHEMBL333193],affinity,carbonic anhydrase II,3.3 nM
CN(CCc1ccc2ccccc2c1)[C@H]1CCCC[C@H]1N1CCCC1 [CHEMBL606937],IC50,σ opioid receptor,37 nM
CN(CCc1ccc2c(c1)OCO2)[C@@H]1CCCC[C@@H]1N1CCCC1 [CHEMBL606938],IC50,σ opioid receptor,34 nM
N#Cc1ccc(Cc2cc([C@@H]3O[C@H](CO)[C@@H](O)[C@H](O)[C@H]3O)ccc2Cl)cc1 [CHEMBL1807550],IC50,[14],10 nM
same,IC50,[15],10000 nM
CCOc1ccc(Cc2cc([C@@H]3O[C@H](CO)[C@@H](O)[C@H](O)[C@H]3O)ccc2Cl)cc1 [CHEMBL3125318],IC50,[14],3100 nM
NC1CCCC1c1ccccc1 (stereo not shown) [cypenamine],Ki,nAchR α3β4,2690 nM
same,ligand efficiency (LE),nAchR α3β4,0.637 kcal/mol/heavy atom
same,Ki,nAchR α4β4,4110 nM
same,ligand efficiency (LE),nAchR α4β4; calculated from Ki,0.616 kcal/mol/heavy atom
same,Ki,[16],4650 nM
